Assay results taken from ChEMBL document CHEMBL1124334, “Hypolipidemic 2-[4-(1,1-dimethylethyl)phenyl]-4H-3,1-benzoxazin-4-ones. Structure-activity relationships of a novel series of high-density lipoprotein elevators” (1989).

Key:
Assay type in all cases: functional
[1] = species on record: Rattus norvegicus; assay: Change in plasma triglycerides in normocholesterolemic rats at 0.2 % composition of dose with diet given in a period of 3 days.
Outline: (§1)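 Young male Wistar rats (120–150 g) fed basal powdered rodent diet ad libitum, with compound mixed into the diet at 0.2% w/w for 3 or 7 days. Plasma triglyceride and total cholesterol were then measured by standard enzymatic methods. Results are % change relative to controls.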

[2] = tested on: Rattus norvegicus; assay: Percent change in plasma total cholesterol in cholesterol-fed rats at 200 mg/kg dose given in a period of 3 days
Outline: (§2)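 Young male Wistar rats (120–150 g), groups of eight, fed ad libitum rodent diet with 0.5% w/w cholesterol and 0.25% cholic acid for 10 days. Compound suspended in 0.5% w/w tragacanth mucilage and given daily by stomach tube over the final 3 days; controls got vehicle. After overnight starvation, rats were killed 3 h post final dose and cardiac blood taken into heparin.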

[3] = species on record: Rattus norvegicus; assay: Change in plasma total cholesterol in normocholesterolemic rats at 0.2 % composition of dose with diet given in a period of 3 days.; outline: as §1
[4] = tested on: Rattus norvegicus; assay: Percent change in plasma triglycerides in cholesterol-fed rats at 200 mg/kg dose given in a period of 3 days; outline: as §2
[5] = tested on: Rattus norvegicus; assay: Percent change in plasma HDL cholesterol in cholesterol-fed rats at 200 mg/kg dose given in a period of 3 days; outline: as §2
[6] = tested on: Rattus norvegicus; assay: Ratio of plasma HDL cholesterol/total cholesterol at 200 g/kg for 3 days; details: in the assay text read “200 mg/kg” for “200 g/kg”; outline: as §2
[7] = species on record: Rattus norvegicus; assay: The compound was tested for % change in plasma triglycerides in normocholesterolemic rats at 0.2 % composition of dose with diet given in a period of 7 days; outline: as §1
[8] = species on record: Rattus norvegicus; assay: The compound was tested for % change in plasma total cholesterol in normocholesterolemic rats at 0.2 % composition of dose with diet given in a period of 7 days; outline: as §1
[9] = Ratio of plasma HDL cholesterol/total cholesterol at 25 mg/kg for 3 days; details: dose 200 mg/kg; in the assay text read “200 mg/kg” for “25 mg/kg”; outline: as §2
[10] = species on record: Rattus norvegicus; assay: Tested for % change in plasma total cholesterol in normocholesterolemic rats at 0.2 % composition of dose with diet given in a period of 3 days; outline: as §1
[11] = species on record: Rattus norvegicus; assay: Tested for % change in plasma triglycerides in normocholesterolemic rats at 0.2 % composition of dose with diet given in a period of 3 days; outline: as §1
[12] = tested on: Rattus norvegicus; assay: The compound was tested for % change in plasma triglycerides in cholesterol-fed rats at 50 mg/kg dose given in a period of 3 days; outline: as §2
[13] = tested on: Rattus norvegicus; assay: The compound was tested for % change in plasma HDL cholesterol in cholesterol-fed rats at 100 mg/kg dose given in a period of 3 days; outline: as §2
[14] = tested on: Rattus norvegicus; assay: The compound was tested for % change in plasma HDL cholesterol in cholesterol-fed rats at 50 mg/kg dose given in a period of 3 days; outline: as §2
[15] = tested on: Rattus norvegicus; assay: The compound was tested for % change in plasma total cholesterol in cholesterol-fed rats at 100 mg/kg dose given in a period of 3 days; outline: as §2
[16] = tested on: Rattus norvegicus; assay: The compound was tested for % change in plasma total cholesterol in cholesterol-fed rats at 50 mg/kg dose given in a period of 3 days; outline: as §2
[17] = tested on: Rattus norvegicus; assay: The compound was tested for % change in plasma triglycerides in cholesterol-fed rats at 100 mg/kg dose given in a period of 3 days; outline: as §2
[18] = species on record: Rattus norvegicus; assay: tested for % change in plasma triglycerides in normocholesterolemic rats at 0.2 % composition of dose with diet given in a period of 3 days; outline: as §1
[19] = Ratio of plasma HDL cholesterol/total cholesterol at 100 mg/kg for 3 days; outline: as §2
[20] = Ratio of plasma HDL cholesterol/total cholesterol at 50 mg/kg for 3 days; outline: as §2

Structure (SMILES) | Change [1] [%] | Change [2] [%] | Change [3] [%] | Change [4] [%] | Change [5] [%] | Change in HDL/total cholesterol ratio [6] | Change [7] [%] | Change [8] [%] | further results
CC(C)(C)c1ccc(-c2nc3ccc(-c4ccccc4)cc3c(=O)o2)cc1 | 1 | -8 | 0 | 0 | 60 | 74 | – | – | –
COC(=O)c1cc(Br)ccc1NC(=O)c1ccc(C(C)(C)C)cc1 | -7 | -49 | -34 | -22 | -7 | 70 | – | – | –
CNc1nc(-c2ccc(C(C)(C)C)cc2)nc2ccc(C)cc12 | – | 27 | – | 79 | 10 | -12 | – | – | –
CN(C(=O)c1ccc(C(C)(C)C)cc1)c1ccc(Br)cc1C(=O)O | 10 | -22 | -10 | -13 | 33 | 59 | – | – | –
Cc1ccc2nc(-c3ccc(C(C)(C)C)cc3)nc(O)c2c1 | 28 | -17 | 1 | -18 | 24 | 25 | – | – | –
CC(C)(C)c1ccc(-c2nc3ccc(Cl)cc3c(=O)o2)cc1 | – | -18 | – | -30 | 16 | 31 | -36 | -31 | –
CC(C)(C)c1ccc(-c2nc3ccc(I)cc3c(=O)o2)cc1 | – | -26 | – | -3 | 17 | 50 | -35 | -48 | –
CC(C)(C)c1ccc(-c2nc3ccc(C(C)(C)C)cc3c(=O)o2)cc1 | -17 | 63 | -15 | 52 | 30 | -17 | – | – | –
CC(C)(C)c1ccc(C(=O)Nc2ccc(Br)cc2C(=O)O)cc1 | -20 | -29 | -56 | -26 | 24 | 70 | – | – | –
Cc1ccc2nc(Cc3ccc(C(C)(C)C)cc3)oc(=O)c2c1 | – | 1 | – | 27 | -19 | -27 | – | – | –
Cc1ccc2nc(-c3cccc(C(C)(C)C)c3)oc(=O)c2c1 | – | 43 | – | 22 | 50 | – | 25 | -4 | Ratio [9]: 3
Cc1ccc2nc(-c3ccccc3C(C)(C)C)oc(=O)c2c1 | – | -6 | – | -25 | -3 | – | -13 | -11 | Ratio [9]: 6
CC(C)(C)c1ccc(-c2nc3ccc(NS(=O)(=O)c4ccccc4)cc3c(=O)o2)cc1 | 27 | 7 | 5 | -7 | 30 | 35 | – | – | –
CC(C)(C)c1ccc(-c2nc3ccc([N+](=O)[O-])cc3c(=O)o2)cc1 | – | -23 | – | -19 | -8 | 13 | -27 | 1 | –
Cc1ccc2nc(-c3ccc(C(C)C)cc3)oc(=O)c2c1 | 7 | -26 | -11 | -17 | 33 | – | – | – | Ratio [9]: 79
CC(C)(C)c1ccc(-c2nc3ccccc3c(=O)o2)cc1 | – | -41 | – | -26 | 49 | 131 | -32 | -24 | –
CC(C)(C)c1ccc(C(=O)Nc2ccc(Br)cc2C(N)=O)cc1 | 29 | -8 | 4 | -11 | -1 | 4 | – | – | –

Structure (SMILES) | Change [1] [%] | Change [2] [%] | Change [3] [%] | Change [4] [%] | Change [5] [%] | Change in HDL/total cholesterol ratio [6] | Change [7] [%] | Change [8] [%] | further results
CCCCc1ccc2nc(-c3ccc(C(C)(C)C)cc3)oc(=O)c2c1 | -32 | -4 | -3 | 22 | 65 | 69 | – | – | –
Cc1ccc2nc(-c3ccc(C(C)(C)C)cc3)n(C)c(=O)c2c1 | -3 | 2 | 2 | 8 | 6 | -5 | – | – | –
CC(C)(C)c1ccc(-c2nc3ccc(NS(C)(=O)=O)cc3c(=O)o2)cc1 | -8 | -16 | -3 | 6 | 22 | 27 | – | – | –
COC(=O)c1ccc2nc(-c3ccc(C(C)(C)C)cc3)oc(=O)c2c1 | -13 | 29 | -2 | 0 | 18 | -4 | – | – | –
CN(C)c1ccc2nc(-c3ccc(C(C)(C)C)cc3)oc(=O)c2c1 | -12 | -4 | 10 | 16 | 26 | 22 | – | – | –
COc1ccc2nc(-c3ccc(C(C)(C)C)cc3)oc(=O)c2c1 | -52 | -28 | -48 | -26 | 21 | – | – | – | Ratio [6]: 52
CC(C)(C)c1ccc(-c2nc3ccc(N)cc3c(=O)o2)cc1 | 1 | -25 | 4 | -11 | 4 | 25 | – | – | –
CCCCCCCCc1ccc2nc(-c3ccc(C(C)(C)C)cc3)oc(=O)c2c1 | -14 | -9 | -1 | -7 | 35 | 29 | – | – | –
CC(C)(C)c1ccc(C(=O)O)cc1 | – | -62 | – | -38 | -50 | 60 | -41 | -38 | –
Cc1ccc(NC(=O)c2ccc(C(C)(C)C)cc2)c(C(=O)O)c1 | – | -9 | – | 8 | 91 | 47 | – | – | Change [10]: -15%; Change [11]: -16%
CC(C)(C)c1ccc(-c2nc3ccc(C(F)(F)F)cc3c(=O)o2)cc1 | -45 | -18 | -40 | -6 | -8 | 11 | – | – | –
COC(=O)c1cc(C)ccc1NC(=O)c1ccc(C(C)(C)C)cc1 | -8 | -20 | -4 | 68 | 25 | 46 | – | – | –
Cc1ccc2nc(-c3ccccc3)oc(=O)c2c1 | – | -2 | – | -4 | -2 | – | -1 | -12 | Ratio [9]: 4
CC(C)(C)c1ccc(-c2nc3ccc(Br)cc3c(=O)o2)cc1 | – | -25 | -47 | -3 | 74 | 114 | -40 | -39 | Change [12]: 6%; Change [13]: 71%; Change [14]: 40%; Change [15]: -25%; Change [16]: -12%; Change [17]: -6%; Change [18]: -16%; Ratio [19]: 110; Ratio [20]: 49
CCOC(=O)C(C)(C)Oc1ccc(Cl)cc1 [CLOFIBRATE] | – | -30 | – | -10 | -10 | 8 | -48 | -27 | –
O=C(O)c1cccnc1 [NIACIN] | – | -29 | – | -39 | 20 | – | -3 | -4 | Ratio [6]: 63
